According to ChEMBL document CHEMBL3774376, “Synthesis, and anticonvulsant activity of new amides derived from 3-methyl- or 3-ethyl-3-methyl-2,5-dioxo-pyrrolidin-1-yl-acetic acids” (Bioorg Med Chem, 2016):
The source made the active and inactive calls. The calls are words filed in the database; no cut-off is given here.

Experiments:
Mus musculus [1] = species: Mus musculus; experiment: Protection index, ratio of TD50 for CD1 albino mouse to ED50 for protection against maximal electroshock-induced seizures in CD1 albino mouse
Outline: (§1)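 Quantitation in male CD-1 mice dosed ip at the previously estimated time of peak effect. Seizures were induced by MES or by sc pentylenetetrazole 85 mg/kg; rotarod at 10 rpm assessed motor impairment. Groups of six, at least three doses giving 10-90% effect.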

Rattus norvegicus = species: Rattus norvegicus; experiment: Displacement of [3H]BTX from voltage-sensitive Na+ channel site 2 in rat cerebral cortex synaptoneurosomes at 100 uM after 60 mins by liquid scintillation spectroscopic analysis; assay type: tissue-based
Outline: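 Cerebral cortex synaptoneurosomes from rat, tested at 100 µM for inhibition of specific [3H]BTX binding to the voltage-sensitive Na+ channel site 2. Reported as % inhibition of control specific binding; run commercially.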

Mus musculus [2] = experiment: Neurotoxicity in CD1 albino mouse assessed as acute motor impairment at 100 to 300 mg/kg, ip after 4 hrs by rotarod test; assay type: toxicity, organism-based; details: in vivo
Outline: (§2)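 Male CD-1 mice given 30, 100 or 300 mg/kg ip in 0.5% methylcellulose, tested at 0.5 and 4 h. Motor impairment was scored as failure to keep balance for at least 1 min on a rod rotating at 10 rpm. Minimum dose causing impairment reported.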

Mus musculus [3] = experiment: Local anesthetic activity in CD1 albino mouse assessed prolongation of time reaction at 2 % concentration after 20 secs by tail immersion test relative to vehicle control; assay type: functional
Outline: (§3)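 Compound at 1 or 2% in 0.5% methylcellulose, injected sc (0.2 ml) about 1 cm from the tail root of male CD-1 mice. After 15 min, the distal 3 cm of the tail was immersed in 50 ± 0.5 °C water and withdrawal time measured, cut off at 20 s. n=8; mean ± SEM; % prolongation relative to vehicle.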

Mus musculus [4] = experiment: Anticonvulsant activity in CD1 albino mouse assessed as protection against subcutaneous pentylenetetrazole-induced seizures at 300 mg/kg, ip after 0.5 hrs; assay type: functional, organism-based
Outline: (§4)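 Male CD-1 mice (16-26 g), compounds ip in 0.5% methylcellulose/water at 30, 100 or 300 mg/kg, 3-4 per group. At 0.5 or 4 h, pentylenetetrazole 85 mg/kg was injected sc. Protection was absence of clonic convulsions (at least 5 s) over a 30 min observation. Minimum active dose recorded.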

Mus musculus [5] = experiment: Local anesthetic activity in CD1 albino mouse assessed prolongation of time reaction at 1 % concentration after 20 secs by tail immersion test relative to vehicle control; assay type: functional; outline: as §3
Mus musculus [6] = experiment: Anticonvulsant activity in CD1 albino mouse assessed as protection against maximal electroshock-induced seizures at 100 to 300 mg/kg, ip after 0.5 hrs; assay type: functional; details: read-out: MED
Mus musculus [7] = experiment: Anticonvulsant activity in ip dosed CD1 albino mouse assessed as time to peak effect; assay type: functional; outline: as §1
Mus musculus [8] = experiment: Anticonvulsant activity in CD1 albino mouse assessed as protection against subcutaneous pentylenetetrazole-induced seizures at 300 mg/kg, ip after 4 hrs; assay type: functional, organism-based; outline: as §4
Mus musculus [9] = experiment: Anticonvulsant activity in CD1 albino mouse assessed as protection against maximal electroshock-induced seizures at 100 to 300 mg/kg, ip after 4 hrs; assay type: functional; details: read-out: MED
[10] = Neurotoxicity in ip dosed CD1 albino mouse assessed as acute motor impairment by rotarod test; assay type: toxicity, organism-based; details: in vivo; outline: as §1
Mus musculus [11] = experiment: Neurotoxicity in CD1 albino mouse assessed as acute motor impairment at 100 to 300 mg/kg, ip after 0.5 hrs by rotarod test; assay type: toxicity, organism-based; details: in vivo; outline: as §2
Mus musculus [12] = experiment: Anticonvulsant activity in CD1 albino mouse assessed as protection against subcutaneous pentylenetetrazole-induced seizures at 100 to 300 mg/kg, ip after 0.5 hrs; assay type: functional; details: CD1, 0.5 h, read-out: MED; outline: as §4
Mus musculus [13] = experiment: Neurotoxicity in CD1 albino mouse assessed as acute motor impairment at 300 mg/kg, ip after 4 hrs by rotarod test; assay type: toxicity, organism-based; details: in vivo; outline: as §2
Mus musculus [14] = experiment: Anticonvulsant activity in ip dosed CD1 albino mouse assessed as time to peak effect by 6Hz psychomotor seizure test; assay type: functional
Outline: (§5)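 6-Hz corneal stimulation at 32 mA (6 Hz, 3 s) in male CD-1 mice dosed ip. Groups of six received several doses until at least three points fell between 10 and 90% protection. […] PI = TD50/ED50 (rotarod).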

Mus musculus [15] = experiment: Anticonvulsant activity in ip dosed CD1 albino mouse assessed as protection against 32 mA-current- for 3 secs induced seizure by 6Hz psychomotor seizure test; assay type: functional; outline: as §5
Mus musculus [16] = species: Mus musculus; experiment: Protection index, ratio of TD50 for CD1 albino mouse to ED50 for protection against 32 mA-current- for 3 secs induced seizure in CD1 albino mouse by 6Hz psychomotor seizure test; outline: as §5
Mus musculus [17] = experiment: Anticonvulsant activity in CD1 mouse assessed as protection against 32 mA-current- for 3 secs induced seizure at 100 mg/kg, ip after 2 hrs by 6Hz psychomotor seizure test; assay type: functional, organism-based
Outline: (§6)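 Male CD-1 mice given 100 mg/kg ip in 0.5% methylcellulose, four per time point. Corneal stimulation at 32 mA, 0.2 ms monopolar rectangular pulses at 6 Hz for 3 s, from a constant-current device. A mouse was protected if it resumed normal exploratory behavior within 10 s. Reported as number protected over number tested.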

Mus musculus [18] = experiment: Anticonvulsant activity in CD1 albino mouse assessed as protection against maximal electroshock-induced seizures at 300 mg/kg, ip after 4 hrs; assay type: functional, organism-based
Mus musculus [19] = experiment: Anticonvulsant activity in CD1 mouse assessed as protection against 32 mA-current- for 3 secs induced seizure at 100 mg/kg, ip after 0.25 hrs by 6Hz psychomotor seizure test; assay type: functional; outline: as §6
Mus musculus [20] = experiment: Anticonvulsant activity in ip dosed CD1 albino mouse assessed as protection against maximal electroshock-induced seizures; assay type: functional
Mus musculus [21] = experiment: Antinociceptive activity in CD1 albino mouse assessed as reduction of formalin-induced licking response in inflammatory phase at 69.05 mg/kg, ip preincubated for 30 mins measured after 15 to 20 mins; assay type: functional; parameters: scale not given: the % may be the effect or the level left
Mus musculus [22] = experiment: Anticonvulsant activity in CD1 mouse assessed as protection against 32 mA-current- for 3 secs induced seizure at 100 mg/kg, ip after 0.5 hrs by 6Hz psychomotor seizure test; assay type: functional; outline: as §6
Mus musculus [23] = experiment: Antinociceptive activity in CD1 albino mouse assessed as reduction of formalin-induced licking response in neurogenic phase at 69.05 mg/kg, ip preincubated for 30 mins measured after 25 to 30 mins; assay type: functional; parameters: scale not given: the % may be the effect or the level left
Mus musculus [24] = experiment: Anticonvulsant activity in ip dosed CD1 albino mouse assessed as protection against subcutaneous pentylenetetrazole-induced seizures; assay type: functional; outline: as §1
Mus musculus [25] = experiment: Protection index, ratio of TD50 for CD1 albino mouse to ED50 for protection against subcutaneous pentylenetetrazole-induced seizures in CD1 albino mouse; outline: as §1
Mus musculus [26] = experiment: Antinociceptive activity in CD1 albino mouse assessed as reduction of formalin-induced licking response in neurogenic phase at 69.05 mg/kg, ip preincubated for 30 mins measured after 5 mins; assay type: functional, organism-based
Mus musculus [27] = experiment: Neurotoxicity in CD1 albino mouse assessed as acute motor impairment at 300 mg/kg, ip measured after 0.5 hrs by rotarod test; assay type: toxicity, organism-based; details: in vivo; outline: as §2
Mus musculus [28] = experiment: Antinociceptive activity in CD1 albino mouse assessed as reduction of formalin-induced licking response in inflammatory phase at 32.08 mg/kg, ip preincubated for 4 hrs measured after 25 to 30 mins; assay type: functional; parameters: scale not given: the % may be the effect or the level left
Mus musculus [29] = experiment: Antinociceptive activity in CD1 albino mouse assessed as reduction of formalin-induced licking response in neurogenic phase at 32.08 mg/kg, ip preincubated for 4 hrs measured after 5 mins; assay type: functional; parameters: scale not given: the % may be the effect or the level left
Mus musculus [30] = experiment: Antinociceptive activity in CD1 albino mouse assessed as reduction of formalin-induced licking response in inflammatory phase at 32.08 mg/kg, ip preincubated for 4 hrs measured after 15 to 20 mins; assay type: functional; parameters: scale not given: the % may be the effect or the level left

O=C1NC(=O)C(c2ccccc2)(c2ccccc2)N1 [PHENYTOIN]
Ratio TD50/ED50 (Mus musculus [1]): 8.56 | inhibition (Rattus norvegicus): 53.9% | MTC (Mus musculus [2]): 100 mg/kg | Activity (Mus musculus [3]): 84% | Activity (Mus musculus [4]): inactive | Activity (Mus musculus [5]): 18% | minimal effective dose (Mus musculus [6]): 30 mg/kg | Time (Mus musculus [7]): 1 h | Activity (Mus musculus [8]): inactive | minimal effective dose (Mus musculus [9]): 30 mg/kg | TD50 [10]: 56.9 mg/kg | MTC (Mus musculus [11]): 100 mg/kg

CC1CC(=O)N(CC(=O)N2CCN(c3ccccc3Cl)CC2)C1=O (stereo unspecified)
minimal effective dose (Mus musculus [12]): 300 mg/kg | Activity (Mus musculus [13]): Non-toxic | Time (Mus musculus [14]): 0.25 h | ED50 (Mus musculus [15]): 152 mg/kg | Ratio TD50/ED50 (Mus musculus [16]): >3.29 | minimal effective dose (Mus musculus [6]): 300 mg/kg | Activity (Mus musculus [17]): inactive | Activity (Mus musculus [18]): inactive | Activity (Mus musculus [8]): inactive | Activity (Mus musculus [19]): 100% | TD50 [10]: > 500 mg/kg | MTC (Mus musculus [11]): 300 mg/kg

CCC1(C)CC(=O)N(CC(=O)N2CCN(c3ccc(F)cc3)CC2)C1=O (stereo unspecified)
Ratio TD50/ED50 (Mus musculus [1]): 2.76 | ED50 (Mus musculus [20]): 69 mg/kg | inhibition (Rattus norvegicus): 32.5% | minimal effective dose (Mus musculus [12]): 100 mg/kg | Activity (Mus musculus [21]): 93% | Activity (Mus musculus [22]): 75% | Activity (Mus musculus [23]): 92% | ED50 (Mus musculus [24]): 130 mg/kg | Activity (Mus musculus [13]): Non-toxic | Ratio TD50/ED50 (Mus musculus [25]): 1.47 | Activity (Mus musculus [3]): 61% | minimal effective dose (Mus musculus [6]): 100 mg/kg | Activity (Mus musculus [17]): inactive | Activity (Mus musculus [18]): inactive | Activity (Mus musculus [26]): inactive | Time (Mus musculus [7]): 0.5 h | Activity (Mus musculus [8]): inactive | Activity (Mus musculus [19]): 75% | TD50 [10]: 191 mg/kg | MTC (Mus musculus [11]): 300 mg/kg

CC1CC(=O)N(CC(=O)N2CCN(c3ccc(Cl)cc3)CC2)C1=O (stereo unspecified)
Ratio TD50/ED50 (Mus musculus [1]): >15.59 | ED50 (Mus musculus [20]): 32.1 mg/kg | inhibition (Rattus norvegicus): 20.9% | Activity (Mus musculus [27]): Non-toxic | Activity (Mus musculus [28]): 86% | MTC (Mus musculus [2]): 300 mg/kg | ED50 (Mus musculus [24]): > 250 mg/kg | Ratio TD50/ED50 (Mus musculus [25]): >2 | Activity (Mus musculus [3]): 124% | Activity (Mus musculus [4]): inactive | Activity (Mus musculus [29]): 76% | Activity (Mus musculus [5]): 26% | Activity (Mus musculus [30]): 91% | minimal effective dose (Mus musculus [6]): 100 mg/kg | Time (Mus musculus [7]): 4 h | Activity (Mus musculus [8]): inactive | minimal effective dose (Mus musculus [9]): 30 mg/kg | TD50 [10]: > 500 mg/kg

CCC1(C)CC(=O)N(CC(=O)N2CCN(c3ccccc3Cl)CC2)C1=O (stereo unspecified)
Ratio TD50/ED50 (Mus musculus [1]): 1.08 | ED50 (Mus musculus [20]): 122 mg/kg | Activity (Mus musculus [22]): 100% | Activity (Mus musculus [13]): Non-toxic | Time (Mus musculus [14]): 0.5 h | ED50 (Mus musculus [15]): 73.3 mg/kg | Activity (Mus musculus [4]): inactive | Ratio TD50/ED50 (Mus musculus [16]): 1.8 | minimal effective dose (Mus musculus [6]): 100 mg/kg | Activity (Mus musculus [18]): inactive | Time (Mus musculus [7]): 0.5 h | Activity (Mus musculus [8]): inactive | TD50 [10]: 132 mg/kg | MTC (Mus musculus [11]): 300 mg/kg
